Source: ChEMBL document CHEMBL1149259, “Potent N-(1,3-thiazol-2-yl)pyridin-2-amine vascular endothelial growth factor receptor tyrosine kinase inhibitors with excellent pharmacokinetics and low affinity for the hERG ion channel” (J Med Chem, 2004)
The source made the active and inactive calls. The rule behind the calls is not given here.

What was measured:
[1] = biological target: T1, Vascular endothelial growth factor receptor 2 (Homo sapiens, UniProt P35968); experiment: Inhibition of VEGF-induced KDR autophosphorylation expressed in HEK293 cells; assay type: functional, cell-based
T1 sequence (P35968 whole entry): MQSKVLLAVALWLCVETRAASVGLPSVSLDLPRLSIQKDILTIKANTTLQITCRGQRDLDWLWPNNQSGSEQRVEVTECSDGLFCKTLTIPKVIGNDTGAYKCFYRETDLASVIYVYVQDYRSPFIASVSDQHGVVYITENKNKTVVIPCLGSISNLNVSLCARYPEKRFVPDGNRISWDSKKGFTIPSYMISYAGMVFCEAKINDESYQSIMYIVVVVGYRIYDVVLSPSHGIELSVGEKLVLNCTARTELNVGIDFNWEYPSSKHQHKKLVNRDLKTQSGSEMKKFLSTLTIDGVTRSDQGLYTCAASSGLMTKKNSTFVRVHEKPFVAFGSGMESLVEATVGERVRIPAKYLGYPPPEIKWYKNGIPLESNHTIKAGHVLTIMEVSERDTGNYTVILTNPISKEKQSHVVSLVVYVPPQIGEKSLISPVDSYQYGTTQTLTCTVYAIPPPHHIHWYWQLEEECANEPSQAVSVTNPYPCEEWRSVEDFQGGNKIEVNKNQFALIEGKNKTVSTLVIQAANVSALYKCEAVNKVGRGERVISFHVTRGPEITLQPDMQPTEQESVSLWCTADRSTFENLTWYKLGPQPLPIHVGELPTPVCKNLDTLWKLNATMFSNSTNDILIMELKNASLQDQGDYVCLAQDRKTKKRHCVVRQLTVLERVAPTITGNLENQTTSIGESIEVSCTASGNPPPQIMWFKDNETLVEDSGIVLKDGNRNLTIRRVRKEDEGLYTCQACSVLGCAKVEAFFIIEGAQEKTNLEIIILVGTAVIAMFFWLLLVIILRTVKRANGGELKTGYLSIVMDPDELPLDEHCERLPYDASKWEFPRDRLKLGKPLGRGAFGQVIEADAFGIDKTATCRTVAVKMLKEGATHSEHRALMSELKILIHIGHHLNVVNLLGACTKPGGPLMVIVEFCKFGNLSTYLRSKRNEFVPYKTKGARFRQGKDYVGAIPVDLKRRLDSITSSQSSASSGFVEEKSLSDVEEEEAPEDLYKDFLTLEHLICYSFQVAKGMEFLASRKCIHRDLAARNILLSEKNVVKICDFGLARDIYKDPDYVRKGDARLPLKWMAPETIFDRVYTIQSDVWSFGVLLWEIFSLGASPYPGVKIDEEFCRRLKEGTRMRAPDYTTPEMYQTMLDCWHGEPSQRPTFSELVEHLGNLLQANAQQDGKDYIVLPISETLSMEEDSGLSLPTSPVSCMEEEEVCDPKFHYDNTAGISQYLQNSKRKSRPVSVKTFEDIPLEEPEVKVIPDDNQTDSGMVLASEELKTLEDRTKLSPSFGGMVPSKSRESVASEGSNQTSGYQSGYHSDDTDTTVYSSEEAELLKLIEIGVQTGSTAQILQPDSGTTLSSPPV

[2] = biological target: T1, Vascular endothelial growth factor receptor 2; experiment: Inhibition of KDR
[3] = biological target: Voltage-gated inwardly rectifying potassium channel KCNH2 (Homo sapiens, UniProt Q12809); experiment: Displacement of [35S][…] from human ERG expressed in HEK293 cells; assay type: cell-based; details: read-out: Inflection point
Voltage-gated inwardly rectifying potassium channel KCNH2, sequence (Q12809 whole entry): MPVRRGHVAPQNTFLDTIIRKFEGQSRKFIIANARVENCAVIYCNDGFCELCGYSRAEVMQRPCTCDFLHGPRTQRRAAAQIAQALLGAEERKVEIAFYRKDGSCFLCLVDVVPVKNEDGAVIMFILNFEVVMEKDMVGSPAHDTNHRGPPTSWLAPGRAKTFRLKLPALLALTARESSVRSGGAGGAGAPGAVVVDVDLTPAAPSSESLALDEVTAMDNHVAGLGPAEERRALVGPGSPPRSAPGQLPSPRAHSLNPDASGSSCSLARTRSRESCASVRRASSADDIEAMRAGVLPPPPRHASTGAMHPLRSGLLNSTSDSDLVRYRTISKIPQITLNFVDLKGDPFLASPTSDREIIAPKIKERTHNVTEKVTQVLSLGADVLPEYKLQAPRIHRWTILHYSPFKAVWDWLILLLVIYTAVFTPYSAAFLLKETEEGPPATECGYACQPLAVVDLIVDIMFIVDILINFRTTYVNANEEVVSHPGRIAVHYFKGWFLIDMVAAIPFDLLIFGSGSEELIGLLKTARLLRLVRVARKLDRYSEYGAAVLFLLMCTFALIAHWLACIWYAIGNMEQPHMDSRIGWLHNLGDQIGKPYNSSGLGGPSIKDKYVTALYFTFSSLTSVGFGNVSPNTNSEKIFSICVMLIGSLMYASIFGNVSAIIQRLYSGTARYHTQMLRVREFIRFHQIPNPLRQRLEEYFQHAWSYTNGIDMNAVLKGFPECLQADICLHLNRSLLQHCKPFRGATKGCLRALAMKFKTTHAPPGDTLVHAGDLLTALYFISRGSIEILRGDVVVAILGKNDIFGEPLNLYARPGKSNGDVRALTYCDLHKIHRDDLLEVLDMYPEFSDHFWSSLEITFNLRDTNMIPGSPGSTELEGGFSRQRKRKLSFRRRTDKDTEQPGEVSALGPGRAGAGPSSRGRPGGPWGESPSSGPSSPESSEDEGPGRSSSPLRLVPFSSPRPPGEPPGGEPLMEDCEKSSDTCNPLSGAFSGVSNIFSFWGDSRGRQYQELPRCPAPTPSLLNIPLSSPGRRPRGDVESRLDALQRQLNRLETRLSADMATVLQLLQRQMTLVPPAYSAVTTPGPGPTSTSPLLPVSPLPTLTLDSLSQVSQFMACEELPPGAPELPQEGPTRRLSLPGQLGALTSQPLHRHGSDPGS

[4] = Lipophilicity, log P of the compound; assay type: physicochemical; details: octanol/water
[5] = Clearance in Beagle dog at 1 mg/kg, iv and 1 mg/kg, po; assay type: ADME, organism-based, Canis lupus familiaris; details: in vivo
How it was run: (§1)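 Fasted beagle dogs, two per compound; iv 1 mg/kg as a DMSO solution; po 1 mg/kg as a solution in 0.05 M citric acid (aq) or HCl-acidified methocel. Plasma half-life, clearance, Vdss and oral bioavailability F taken as the average of the two dogs.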

[6] = Volume of distribution in Beagle dog at 1 mg/kg, iv and 1 mg/kg, po; assay type: ADME, organism-based, Canis lupus familiaris; details: in vivo, read-out: Vdss; how it was run: as §1
[7] = Bioavailability in Beagle dog at 1 mg/kg, iv and 1 mg/kg, po; assay type: ADME, organism-based, Canis lupus familiaris; details: in vivo; how it was run: as §1
[8] = Clearance in Sprague-Dawley rat at 2 mg/kg, iv and 10 mg/kg, po; assay type: ADME, organism-based; details: in vivo
How it was run: (§2)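 Fasted male Sprague-Dawley rats, three per group: 2 mg/kg bolus iv as a DMSO solution and 10 mg/kg by oral gavage as a solution in 0.05 M citric acid. Clearance, Vdss and F given as mean with standard deviation.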

[9] = Volume of distribution in Sprague-Dawley rat at 2 mg/kg, iv and 10 mg/kg, po; assay type: ADME, organism-based; details: in vivo, read-out: Vdss; how it was run: as §2
[10] = Clearance in rhesus monkey at 1 mg/kg, iv and 1 mg/kg, po; assay type: ADME, organism-based, Macaca mulatta; details: in vivo
How it was run: (§3)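 Fasted rhesus monkeys, two, crossover design: 1 mg/kg po as a solution in 0.05 M citric acid, and on a separate occasion 1 mg/kg iv as a DMSO solution. Half-life, clearance, Vdss and F reported as the two-animal average.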

[11] = Volume of distribution in rhesus monkey at 1 mg/kg, iv and 1 mg/kg, po; assay type: ADME, organism-based, Macaca mulatta; details: in vivo, read-out: Vdss; how it was run: as §3
[12] = Bioavailability in rhesus monkey at 1 mg/kg, iv and 1 mg/kg, po; assay type: ADME, organism-based, Macaca mulatta; details: in vivo; how it was run: as §3
Cytochrome P450 2C9 = Cytochrome P450 2C9 (Homo sapiens, UniProt P11712); experiment: Inhibition of human CYP2C9; assay type: ADME
Cytochrome P450 2C9, sequence (P11712 whole entry): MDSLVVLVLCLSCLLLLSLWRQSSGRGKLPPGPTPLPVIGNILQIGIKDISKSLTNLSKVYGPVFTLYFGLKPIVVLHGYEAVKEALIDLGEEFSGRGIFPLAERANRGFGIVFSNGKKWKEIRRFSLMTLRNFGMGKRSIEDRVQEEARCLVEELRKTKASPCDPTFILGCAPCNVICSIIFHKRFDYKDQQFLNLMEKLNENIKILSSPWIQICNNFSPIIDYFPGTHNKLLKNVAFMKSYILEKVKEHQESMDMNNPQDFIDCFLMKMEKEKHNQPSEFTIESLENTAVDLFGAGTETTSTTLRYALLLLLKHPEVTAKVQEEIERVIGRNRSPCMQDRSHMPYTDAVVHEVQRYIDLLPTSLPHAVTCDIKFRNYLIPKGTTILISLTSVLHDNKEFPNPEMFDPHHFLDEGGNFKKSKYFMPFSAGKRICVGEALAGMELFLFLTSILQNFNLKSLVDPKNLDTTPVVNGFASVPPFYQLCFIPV
How it was run: (§4)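 Human liver microsomes; inhibition of probe-substrate metabolism measured with diclofenac (CYP2C9), […] (CYP2D6) and testosterone (CYP3A4).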

Cytochrome P450 2D6 = Cytochrome P450 2D6 (Homo sapiens, UniProt P10635); experiment: Inhibition of human CYP2D6; assay type: ADME; how it was run: as §4
Cytochrome P450 2D6, sequence (P10635 whole entry): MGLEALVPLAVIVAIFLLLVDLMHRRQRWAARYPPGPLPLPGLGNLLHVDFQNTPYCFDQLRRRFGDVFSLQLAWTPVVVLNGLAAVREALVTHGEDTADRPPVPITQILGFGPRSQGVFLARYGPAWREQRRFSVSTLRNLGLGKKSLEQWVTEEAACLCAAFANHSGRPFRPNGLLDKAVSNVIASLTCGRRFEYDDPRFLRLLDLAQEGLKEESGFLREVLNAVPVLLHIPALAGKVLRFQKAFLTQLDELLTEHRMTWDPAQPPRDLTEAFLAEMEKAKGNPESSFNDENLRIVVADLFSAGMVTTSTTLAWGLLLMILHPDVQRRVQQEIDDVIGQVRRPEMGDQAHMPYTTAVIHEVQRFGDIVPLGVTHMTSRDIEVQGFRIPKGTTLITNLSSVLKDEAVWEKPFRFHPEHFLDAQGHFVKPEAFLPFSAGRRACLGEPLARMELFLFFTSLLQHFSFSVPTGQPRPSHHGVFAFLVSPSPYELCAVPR

Cytochrome P450 3A4 = Cytochrome P450 3A4 (Homo sapiens, UniProt P08684); experiment: Inhibition of human CYP3A4; assay type: ADME; how it was run: as §4
Cytochrome P450 3A4, sequence (P08684 whole entry): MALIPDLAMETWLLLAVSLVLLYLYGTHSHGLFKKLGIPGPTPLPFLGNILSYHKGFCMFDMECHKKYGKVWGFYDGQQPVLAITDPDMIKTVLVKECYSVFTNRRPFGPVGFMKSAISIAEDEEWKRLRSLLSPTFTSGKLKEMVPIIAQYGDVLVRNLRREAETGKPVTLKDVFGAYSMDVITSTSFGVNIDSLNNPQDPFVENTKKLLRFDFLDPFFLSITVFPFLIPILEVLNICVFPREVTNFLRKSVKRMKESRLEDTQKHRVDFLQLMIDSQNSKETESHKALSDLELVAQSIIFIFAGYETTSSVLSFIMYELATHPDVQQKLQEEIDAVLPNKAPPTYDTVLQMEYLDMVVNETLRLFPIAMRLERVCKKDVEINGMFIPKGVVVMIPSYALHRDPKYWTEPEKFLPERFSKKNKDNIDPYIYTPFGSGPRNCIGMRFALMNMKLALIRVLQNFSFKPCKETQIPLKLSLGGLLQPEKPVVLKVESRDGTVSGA

[13] = biological target: Vascular endothelial growth factor receptor 2 (Mus musculus, UniProt P35918); experiment: Inhibition of VEGF-induced mouse lung KDR phosphorylation
How it was run: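 Tyrosine phosphorylation of lung KDR compared between treated and untreated lungs as a function of dose and time after dosing. In vivo IC50 expressed as plasma concentration.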

[14] = Half life in Beagle dog at 0.25 mg/kg, iv and 1 mg/kg, po; assay type: ADME, organism-based, Canis lupus familiaris; details: in vivo
How it was run: (§5)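 Fasted beagle dogs, two per compound; iv 0.25 mg/kg as a DMSO solution, po 1 mpk as a solution in HCl-acidified methocel or 0.05 M citric acid (aq). Half-life, plasma clearance and steady-state volume of distribution taken from the iv leg; values are the average of the two dogs.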

[15] = Clearance in Beagle dog at 0.25 mg/kg, iv and 1 mg/kg, po; assay type: ADME, organism-based, Canis lupus familiaris; details: in vivo; how it was run: as §5
[16] = Volume of distribution in Beagle dog at 0.25 mg/kg, iv and 1 mg/kg, po; assay type: ADME, organism-based, Canis lupus familiaris; details: in vivo, read-out: Vdss; how it was run: as §5
Canis familiaris [17] = experiment: Increase in QT prolongation in anesthetized dog up to 22 uM plasma level; assay type: functional, organism-based; details: Canis lupus familiaris
[18] = Half life in Beagle dog at 1 mg/kg, iv and 1 mg/kg, po; assay type: ADME, organism-based, Canis lupus familiaris; details: in vivo; how it was run: as §1
Homo sapiens = species on record: Homo sapiens; experiment: Protein binding in human plasma; details: read-out: PPB (converted)
Canis familiaris [19] = experiment: Increase in QT prolongation in anesthetized dog at 0.59 uM plasma level; assay type: functional, Canis lupus familiaris
[20] = Metabolic stability in rat liver microsome; assay type: ADME; details: liver microsomes
Canis familiaris [21] = experiment: Increase in QT prolongation in anesthetized dog up to 60 uM plasma level; details: Canis lupus familiaris
Rattus norvegicus = experiment: Metabolic stability measured as N-Glucuronidation of the parent compound in iv dosed rat; assay type: ADME, organism-based; details: in vivo
Rhesus monkey = experiment: Metabolic stability measured as N-Glucuronidation of the parent compound in iv dosed rhesus monkey; assay type: ADME, organism-based, Macaca mulatta; details: in vivo

IC50 [1] | IC50 [2] | logP [4] | clearance [5] | Vd [6] | bioavailability [7] | SMILES | IC50 [3] | also measured
27 nM | 12 nM | 2.06 | 0.51 mL/min/kg | 0.72 L/kg | 99% | CNC(=O)N1CCN(Cc2ccnc(Nc3ncc(C#N)s3)c2)CC1 | 9280 nM | clearance [8]: 13.3 mL/min/kg; Vd [9]: 1.5 L/kg; clearance [10]: 17.2 mL/min/kg; Vd [11]: 1.3 L/kg; bioavailability [12]: 43%; IC50 (Cytochrome P450 2C9): > 50000 nM; IC50 (Cytochrome P450 2D6): > 50000 nM; IC50 (Cytochrome P450 3A4): > 50000 nM; IC50 [13]: 90 nM
– | – | – | – | – | – | CS(=O)(=O)N1CCN(Cc2ccnc(Nc3ncc(-c4ccccc4)s3)c2)CC1 | 130 nM | –
– | – | – | – | – | – | N#Cc1cnc(Nc2cc(CN3CCN(C(N)=O)CC3)ccn2)s1 | 24700 nM | half-life [14]: 2.9 h; clearance [15]: 2.6 mL/min/kg; Vd [16]: 0.34 L/kg
– | – | – | – | – | – | CNC(=O)N1CCN(Cc2ccnc(Nc3ncc(C#N)s3)c2C)CC1 | – | Activity (Canis familiaris [17]): inactive; IC50 (Cytochrome P450 2C9): > 100000 nM; IC50 (Cytochrome P450 2D6): > 100000 nM; IC50 (Cytochrome P450 3A4): > 100000 nM
35 nM | 9 nM | 1.68 | 0.88 mL/min/kg | 0.47 L/kg | 61% | N#Cc1cnc(Nc2cc(CN3CCN(C(=O)CO)CC3)ccn2)s1 | 9870 nM | half-life [18]: 6.6 h; fraction unbound (Homo sapiens): 0.262
31 nM | 7 nM | 2.06 | 1.8 mL/min/kg | 0.96 L/kg | 95% | CS(=O)(=O)C1CCN(Cc2ccnc(Nc3ncc(C#N)s3)c2)CC1 | – | –
– | – | – | – | – | – | c1ccc(-c2cnc(Nc3ccc(CN4CCCC4)cn3)s2)cc1 | 8 nM | Activity (Canis familiaris [19]): 10%
43 nM | 8 nM | – | – | – | – | CC(=O)N1CCN(Cc2ccnc(Nc3ncc(-c4ccccc4)s3)c2)CC1 | 240 nM | –
43 nM | 8 nM | – | – | – | – | N#Cc1cnc(Nc2cc(CN3CCOCC3)ccn2)s1 | – | half-life [14]: 2.5 h; clearance [15]: 12.4 mL/min/kg; Vd [16]: 1 L/kg
15 nM | 3 nM | – | – | – | – | c1ccc(-c2cnc(Nc3cc(CN4CCCC4)ccn3)s2)cc1 | – | half-life [20]: 8 min
41 nM | 13 nM | 2.05 | 1.2 mL/min/kg | 0.72 L/kg | 87% | CC(=O)N1CCN(Cc2ccnc(Nc3ncc(C#N)s3)c2)CC1 | – | half-life [18]: 7.2 h; Activity (Canis familiaris [21]): inactive
40 nM | 10 nM | 2.74 | – | – | – | CN(C)C(=O)N1CCN(Cc2ccnc(Nc3ncc(C#N)s3)c2)CC1 | 3510 nM | half-life [14]: 2 h; clearance [15]: 7.4 mL/min/kg; Vd [16]: 0.88 L/kg; fraction unbound (Homo sapiens): 0.041
– | – | – | – | – | – | CNC(=O)N1CCN(Cc2ccnc(N(c3ncc([14C]#N)s3)C3O[C@H](C(=O)O)[C@@H](O)[C@H](O)[C@H]3O)c2)CC1 (stereo partly specified) | – | Stability (Rattus norvegicus): 37.6%; Stability (Rhesus monkey): 63.3%
